Screens from PubChem BioAssay.
OX1R antag-1 – blocks the human orexin 1 receptor. O43613. CHO/OX1R cells, Fluo-8 calcium fluorescence, orexin A. inhibition, % at 5 µM. 330,000 tested, 0.43% active;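 active = inhibition above its plate's threshold, mean inhibition of all tested compounds on the plate plus 3 SD, cut at about 37% in these data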;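 also: 0% = orexin A challenge wells and 100% = SB-334867-A antagonist wells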
CHO parental Ca – counter-screen for OX1R antagonists: effect in parental CHO cells; 330,000 tested, 0.63% active; parental CHO-K1, ATP-induced calcium, Fluo-8 fluorescence; inhibition, % at 5.6 µM;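 active = inhibition above that plate's mean sample inhibition plus 3 SD, cut at about 26% in these data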;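 also: 0% = ATP-challenged DMSO wells and 100% = DMSO wells without ATP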
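Test system: untransfected parental CHO cell line; also added: ATP stimulus; dosing: 5.6 µM, single dose; signal: calcium-sensitive Fluo-8 fluorescence; measure: percent inhibition of ATP-evoked calcium rise, normalized to controls; benchmarks: low control ATP plus DMSO, high control DMSO only; replication: one well per compound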
TAAR1 ag – agonists of human TAAR1 | AID 624467 | Q96RJ0 | activation, % at 3 µM | CHO RD-HGA16 TAAR1, Fluo-8 calcium fluorescence; vehicle wells 0%, saturating PEA agonist 100% | 360,000 tested, 0.99% active;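 active = activation above the mean activation of all test compounds in the run plus 3 SD, cut at about 38% in these data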
Target sequence (Q96RJ0 whole entry, looked up): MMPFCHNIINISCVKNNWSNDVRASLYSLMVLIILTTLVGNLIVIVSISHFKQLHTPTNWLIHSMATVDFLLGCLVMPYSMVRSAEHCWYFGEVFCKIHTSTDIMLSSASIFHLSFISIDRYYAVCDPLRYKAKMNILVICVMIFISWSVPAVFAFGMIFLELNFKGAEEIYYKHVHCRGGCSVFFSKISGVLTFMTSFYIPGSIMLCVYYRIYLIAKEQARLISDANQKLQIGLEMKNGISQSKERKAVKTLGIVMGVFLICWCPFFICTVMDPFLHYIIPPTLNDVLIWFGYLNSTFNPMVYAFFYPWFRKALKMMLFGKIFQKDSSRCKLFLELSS
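Test system: RD-HGA16 (CHO) cells co-expressing Gα16 and hTAAR1 | Doses: Single dose, 3 µM | Schedule: 17-24 h seeding, 75 min 37 °C dye, 30 min RT | Evaluation: % activation from peak over basal fluorescence ratio, DMSO-to-PEA scaled | Technique: Kinetic Fluo-8 calcium fluorescence | Benchmarks: Low control DMSO, high control PEA (EC100)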
TAAR1 antagonist – antagonists of human TAAR1. Q96RJ0. inhibition, % at 3 µM. 360,000 tested, 1.5% active. CHO RD-HGA16 TAAR1, Fluo-8 calcium fluorescence, antagonist. AID 624466;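 active = inhibition above a per-plate cutoff, the mean inhibition of test compounds on that plate plus 3 SD, cut at about 49% in these data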;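 also: 0% = DMSO plus EC80 beta-PEA response and 100% = DMSO alone without agonist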
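test system = CHO RD-HGA16 cells bearing hTAAR1 | replication = singlicate | controls = DMSO-only wells and EC80 β-PEA-stimulated wells | reagent = EC80 β-phenethylamine stimulus | read-out basis = percent inhibition of PEA-evoked calcium signal, max/basal emission ratio | schedule = seeding 17-24 h prior, 75-min 37 °C, 30-min RT dye loading | signal = kinetic Fluo-8 calcium fluorescence measurement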
OX1R antag-2 – antagonists of human orexin 1 receptor (OX1R). AID 485270. inhibition, % at 6.6 µM. OX1R-expressing cells, FRET antagonist read-out. 330,000 tested, 1.8% active. O43613; in the data active = inhibition mostly above about 38%, no sharp cut-off; inactive = mostly below about 40%;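 also: 0% = agonist challenge alone and 100% = reference antagonist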
GPR7 antag – antagonists of human GPR7 (neuropeptides B/W receptor 1); GPR7-expressing cells, fluorescence antagonist assay; inhibition, % at 4.4 µM; P48145; 290,000 tested, 1.1% active; AID 1861; in the data active = inhibition above about 16%, passing the limit was not always enough;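 also: cells stimulated with the agonist NPW; 0% = agonist with vehicle and 100% = vehicle without agonist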
Target sequence (P48145 whole entry, looked up): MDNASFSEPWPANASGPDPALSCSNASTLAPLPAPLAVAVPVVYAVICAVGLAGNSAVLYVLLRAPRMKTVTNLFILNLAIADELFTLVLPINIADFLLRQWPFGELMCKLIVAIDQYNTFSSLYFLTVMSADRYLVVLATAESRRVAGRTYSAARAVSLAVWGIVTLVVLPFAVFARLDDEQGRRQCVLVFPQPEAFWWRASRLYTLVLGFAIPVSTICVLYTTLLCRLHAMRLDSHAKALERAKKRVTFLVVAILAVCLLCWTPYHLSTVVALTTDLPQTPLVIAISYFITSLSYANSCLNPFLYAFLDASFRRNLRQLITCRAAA
Numbers without * were called inactive; . = no result given. Only some compounds are listed: those with a hit (about 4.5% of all), similar ones and a draw of the others.

SMILES | OX1R antag-1 | CHO parental Ca | TAAR1 ag | TAAR1 antagonist | OX1R antag-2 | GPR7 antag
O=C(Cn1cnc2ccccc21)Nc1ccc(SC(F)F)cc1 | 18 | 46* | 11 | 13 | 30 | 12
Nc1nc(N)c2nc(CNc3ccc(C(=O)NC(CCC(=O)O)C(=O)O)cc3)cnc2n1 (stereo not drawn) | -6 | -5 | . | . | 61* | .
CC1(C(=O)Nc2cnc3ccccc3c2)CCN1C(=O)CC(c1ccccc1)c1ccccc1 (stereo not drawn) | . | . | 0 | 41 | . | .
Cc1c(N)c(C(C)(C)C)cc(C(C)(C)C)c1[N+](=O)[O-] | -30 | -22 | 16 | -16 | 18 | -18
COc1ccccc1NC(=S)NCCc1ccccc1 | -12 | -17 | 40* | 0 | 14 | 4
CSCCC(NS(=O)(=O)c1ccc(Cl)cc1)C(=O)OCC(=O)N(C(C)C)C(C)C (stereo not drawn) | -20 | -14 | 13 | 6 | 25 | 0
COc1ccc(C(=O)c2cnc(/N=C/N(C)C)s2)cc1 | -10 | 4 | 12 | 2 | 46* | -2
CCC(C)NCCC(=O)Nc1ccc(Cl)c(S(=O)(=O)Nc2ccc(Cl)cc2)c1 (stereo not drawn) | 0 | -9 | 2 | 23 | 12 | 33*
Cc1c(Br)c([N+](=O)[O-])nn1C(C)C(=O)N1CCc2ccccc2C1 (stereo not drawn) | -10 | -13 | 40* | 4 | 29 | 8
Cc1cc(C)cc(NC(=O)c2ccc(CSc3nnc(C)s3)cc2)c1 | -1 | -3 | 13 | 66* | 8 | 10
Cc1ccc2nc(-c3ccco3)c(Cc3ccccc3C(F)(F)F)n2c1 | . | . | 3 | -27 | . | .
CC(C)OP(=O)(OC(C)C)C1(NS(=O)(=O)c2ccc(Cl)cc2)C=C(Cl)C(=O)C(Cl)=C1 | 29 | -27 | -2 | -26 | 26 | -15
COCCNC(=O)C(c1ccc(C)o1)N(Cc1ccc(F)cc1)C(=O)Cn1nnc2ccccc21 (stereo not drawn) | -30 | -31 | 4 | 13 | 36 | -6
O=C(OCCCOC(=O)c1ccc([N+](=O)[O-])o1)c1ccc([N+](=O)[O-])o1 | 1 | -3 | 2 | 2 | 53* | .
OC(COCc1ccccc1)CN1CCc2ccccc2C1 (stereo not drawn) | -12 | -9 | 25 | -25 | 13 | 1
OC(c1ccccc1)(c1nc(-c2cccc(F)c2)cs1)C(F)(F)F (stereo not drawn) | . | . | 0 | 20 | . | .
CC1(C(=O)NCc2ccccc2Br)CCN1Cc1ccc2ccccc2c1 (stereo not drawn) | . | . | 0 | 9 | . | .
COC(=O)c1ccc(CSc2nnc(NC(C)C)s2)o1 | -27 | -3 | 3 | 10 | 11 | -4
Cc1cc(NS(=O)(=O)c2ccc(NC(=O)CCCOc3cccc(C)c3C)cc2)no1 | -11 | -15 | -2 | -32 | 17 | -22
O=C(NCCO)Nc1ccc2nc(-c3ccco3)c(-c3ccco3)nc2c1 | -116 | -8 | . | . | 100* | -3
CC1(CC(=O)N/N=C/c2cc([N+](=O)[O-])c(O)cc2O)OCCO1 | -2 | -2 | 4 | 7 | 52* | 1
CC1CCC2(CC1)NC(=O)N(CC(=O)Nc1ccc3c(c1)CCC3)C2=O (stereo not drawn) | -18 | -17 | -3 | -38 | 22 | -4
C#CCN1CC(COc2ccccc2)OCCS1(=O)=O (stereo not drawn) | . | . | 2 | 1 | . | .
CCCC(=O)OC[C@H]1CN(C2CCCC2)S(=O)(=O)c2c(Oc3ccc(F)cc3OC)cccc2O1 | . | . | 1 | -10 | . | .
C/C(CC(=O)Nc1ccc([N+](=O)[O-])cc1)=N\NC(=O)c1ccccc1[N+](=O)[O-] | 32 | 32* | 1 | -24 | 2 | 8
SMILES | OX1R antag-1 | CHO parental Ca | TAAR1 ag | TAAR1 antagonist | OX1R antag-2 | GPR7 antag
C[C@@H]1CCCCO[C@H](CN(C)S(=O)(=O)c2ccc(F)cc2)[C@@H](C)CN([C@H](C)CO)C(=O)c2cc(NC(=O)Nc3ccc(C(F)(F)F)cc3)ccc2O1 | . | . | 0 | 0 | . | .
COc1ccc(Cn2nnnc2C(c2cccs2)N2CCN(c3ccccc3)CC2)cc1 (stereo not drawn) | -23 | -9 | 6 | 5 | 29 | -9
C=CC[C@@H](CC(=O)OC(C)(C)C)C(=O)OC[C@@H]1CCCN1C(=O)[C@@H](CC=C)CC(=O)N[C@@H](CO)Cc1ccccc1 | -15 | -34 | 2 | 16 | 8 | .
O=C1CCC(NC(=O)Cc2ccccc2)C(=O)N1 (stereo not drawn) | . | . | 0 | 2 | . | .
O=C(Nc1cc(Cl)ccc1O)c1snnc1-c1ccccc1 | 45 | 30 | 6 | 31 | 46* | -5
Cc1cc(C)c(-n2c(C)cc(/C=C3/NC(=O)NC3=O)c2C)c(C)c1 | -23 | -24 | 33 | -26 | 29 | -12
COC(=O)c1ccc2c(=O)n(CCCCCC(=O)NC3CCCCC3)c(=O)[nH]c2c1 | . | . | 0 | 12 | . | .
N#Cc1c(NC(=S)NC(=O)c2ccccc2)sc2c1CCN(CCc1ccccc1)C2 | 36 | 36* | . | . | 26 | 17
Cc1ccc(NS(=O)(=O)c2ccc(NC(=O)c3ccc(Br)o3)cc2)c(C)c1 | 39 | 36* | 12 | 42 | 19 | 11
COc1ccc(NC(=O)c2cc(-c3ccccn3)nc3ccccc23)c(OC)c1 | -16 | -21 | 14 | 54* | 7 | .
COC(=O)c1cc(C)nc(Nc2nc(C(N)Cc3ccc(Cl)cc3)cs2)n1 (stereo not drawn) | . | . | 9 | 10 | . | .
C/C=C(/C)C(=O)O[C@@H]1[C@H](OC(C)=O)c2c(ccc3ccc(=O)oc23)OC1(C)C | -25 | -25 | 8 | 19 | 28 | -12
COc1ccc2nc(C(F)(F)C(F)(F)F)c(C#N)c(N)c2c1 | 6 | -4 | 42* | 5 | 3 | -13
O=C(COC(=O)/C=C/c1cccc(Cl)c1)NCCC1=CCCCC1 | -31 | 0 | 39* | 32 | 12 | -10
O=C(Nc1ccc2c(c1)OCO2)c1cc(-c2ccc(O)cc2)on1 | -13 | 39* | 6 | -12 | 18 | -5
Cn1c(SCC(=O)NCc2ccc3c(c2)OCO3)nnc1-c1cccs1 | -12 | -12 | 2 | -11 | 14 | -3
CC(C)N1C(=O)c2ccccc2NC(=O)C1C(=O)NCc1cccc(C(F)(F)F)c1 (stereo not drawn) | . | . | 2 | -10 | . | .
COc1ccc(-c2noc(CCC(=O)NCc3cccnc3)n2)cc1 | -6 | -9 | 1 | 22 | 16 | -10
O=C(Nc1ccccc1)c1ccccc1OCC(O)CN1C(=O)c2ccccc2S1(=O)=O (stereo not drawn) | 18 | -5 | 25 | 65* | 25 | -3
COc1cc(/C=N/NC(=O)C2(O)c3ccccc3-c3ccccc32)ccc1O | -24 | -17 | 1 | -4 | 7 | -6
CCCOC(=O)C[N+](C)(C)CCOC1CC2CCC1(C)C2(C)C (stereo not drawn) | -11 | -9 | 2 | -8 | 19 | 7
O=c1[nH]c2ccccc2nc1-c1c[nH]c2ccccc12 | 22 | -19 | -1 | 12 | 62* | 12
O=C(OCc1ccccn1)c1ccc(COc2ccc3ccccc3c2)o1 | 40 | 48* | 0 | 19 | 5 | -1
Cc1ccc(NC(=O)c2ccc(CSc3nnc(C)s3)cc2)cc1 | -1 | 40* | 18 | 24 | 10 | 1
O=C(COC(=O)c1ccc([N+](=O)[O-])s1)NC(c1ccccc1)c1ccccc1 | -28 | -20 | 0 | -16 | 49 | -12
Cc1cc(C(=O)CSc2nc3ccc(Cl)cc3[nH]2)c(C)n1Cc1ccco1 | -19 | -5 | 2 | 9 | 45* | .
